In ChEMBL document CHEMBL3352534, “A prodrug strategy for the oral delivery of a poorly soluble HCV NS5B thumb pocket 1 polymerase inhibitor using self-emulsifying drug delivery systems (SEDDS)” (Bioorg Med Chem Lett, 2015):

What was measured:
Plasma [1] = assay: Prodrug conversion in human plasma assessed as half life
Plasma [2] = assay: Prodrug conversion in rat plasma assessed as half life; type: ADME, cell-free
Method in brief: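 Rat plasma (from centrifuged whole blood) was incubated with 2 µM compound at 37 °C. Samples were quenched 1:3 with acetonitrile/methanol 1:1, centrifuged and analysed by HPLC-PDA. Half-life was taken as 0.693/first-order rate of loss of the starting compound.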

[3] = Prodrug conversion in simulated gastric fluid assessed as half life; type: ADME; conditions: simulated gi fluid
Method in brief: (§1)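 Incubations used 2 µM compound at 37 °C in either SGF (0.2% NaCl/HCl, pH 1.2, pepsin 3.2 mg/mL) or SIF (KH2PO4/NaOH, pH 7.5, pancreatin 10 mg/mL). Samples were quenched 1:2 with acetonitrile/methanol 1:1 and analysed by HPLC. t1/2 = 0.693/first-order disappearance rate.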

Intestine = assay: Prodrug conversion in rat intestinal microsomes assessed as half life
[4] = Prodrug conversion in simulated intestinal fluid assessed as half life; type: ADME; conditions: simulated gi fluid; method in brief: as §1
Liver microsome [5] = assay: Prodrug conversion in rat liver microsomes assessed as half life
[6] = Prodrug conversion in human intestinal microsomes assessed as half life
Liver microsome [7] = assay: Prodrug conversion in human liver microsomes assessed as half life
[8] = Cmax in rat plasma at 10 mg/kg, po using 0.5% Methyl cellulose, 0.3% Tween-80, 1% N-methylpyrrolidone in water vehicle; type: ADME, organism-based; set-up: dose 10 mg/kg, route oral; conditions: plasma
Method in brief: (§2)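 Fasted rats were given a single 10 mg/kg oral dose, with n = 3 per dose and route. Plasma was extracted by solid-phase extraction. Analysis used HPLC with diode-array UV (200–400 nm, peak height at best S/N) or LC/MS. Calibration standards were made in blank plasma, with LOQ 7–14 ng/mL. Parameters came from noncompartmental analysis.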

[9] = AUC in rat plasma at 10 mg/kg, po using 0.5% Methyl cellulose, 0.3% Tween-80, 1% N-methylpyrrolidone in water vehicle; type: ADME, organism-based; set-up: dose 10 mg/kg, route oral; conditions: plasma; method in brief: as §2
Rattus norvegicus [10] = assay: Cmax in rat plasma assessed as (E)-3-(4-(1-(2-(5-chloropyrimidin-2-yl)-3-cyclopentyl-1-methyl-1H-indole-6-carboxamido)cyclobutanecarboxamido)-2-ethoxyphenyl)acrylic acid at 10 mg/kg, po using 0.5% Methyl cellulose, 0.3% Tween-80, 1% N-methylpyrrolidone in water vehicle; type: ADME, organism-based; set-up: dose 10 mg/kg, route oral; conditions: in vivo; method in brief: as §2
Rattus norvegicus [11] = assay: AUC in rat plasma assessed as (E)-3-(4-(1-(2-(5-chloropyrimidin-2-yl)-3-cyclopentyl-1-methyl-1H-indole-6-carboxamido)cyclobutanecarboxamido)-2-ethoxyphenyl)acrylic acid at 10 mg/kg, po using 0.5% Methyl cellulose, 0.3% Tween-80, 1% N-methylpyrrolidone in water vehicle; type: ADME, organism-based; set-up: dose 10 mg/kg, route oral; conditions: in vivo; method in brief: as §2
[12] = (§3) Cmax in rat plasma at 10 mg/kg, po using 10.6% PEG400, 5.4% Cremophor EL, 2.6% Labrasol, 1.4% Capmul MCM in water (80%) vehicle; type: ADME, organism-based; set-up: dose 10 mg/kg, route oral; conditions: plasma; method in brief: as §2
[13] = (§4) AUC in rat plasma at 10 mg/kg, po using 10.6% PEG400, 5.4% Cremophor EL, 2.6% Labrasol, 1.4% Capmul MCM in water (80%) vehicle; type: ADME, organism-based; set-up: dose 10 mg/kg, route oral; conditions: plasma; method in brief: as §2
Rattus norvegicus [14] = assay: Cmax in rat plasma assessed as (E)-3-(4-(1-(2-(5-chloropyrimidin-2-yl)-3-cyclopentyl-1-methyl-1H-indole-6-carboxamido)cyclobutanecarboxamido)-2-ethoxyphenyl)acrylic acid at 10 mg/kg, po using 10.6% PEG400, 5.4% Cremophor EL, 2.6% Labrasol, 1.4% Capmul MCM in water (80%) vehicle; type: ADME, organism-based; set-up: dose 10 mg/kg, route oral; conditions: in vivo; method in brief: as §2
Rattus norvegicus [15] = assay: AUC in rat plasma assessed as (E)-3-(4-(1-(2-(5-chloropyrimidin-2-yl)-3-cyclopentyl-1-methyl-1H-indole-6-carboxamido)cyclobutanecarboxamido)-2-ethoxyphenyl)acrylic acid at 10 mg/kg, po using 10.6% PEG400, 5.4% Cremophor EL, 2.6% Labrasol, 1.4% Capmul MCM in water (80%) vehicle; type: ADME, organism-based; set-up: dose 10 mg/kg, route oral; conditions: in vivo; method in brief: as §2
[16] = Prodrug solubility in capmul; type: ADME
[17] = Prodrug solubility in solutol; type: ADME
[18] = Prodrug solubility in Labrasol; type: ADME
[19] = Dissociation constant, pKa of the compound; type: physicochemical
Rattus norvegicus [20] = assay: as §3; type: ADME, organism-based; set-up: dose 10 mg/kg, route oral; conditions: in vivo, BLD = below limit of detection; method in brief: as §2
Rattus norvegicus [21] = assay: as §4; type: ADME, organism-based; set-up: dose 10 mg/kg, route oral; conditions: in vivo, BLD = below limit of detection; method in brief: as §2

Row | SMILES | t1/2 (Plasma [1]) | t1/2 (Plasma [2]) | t1/2 [3] | t1/2 (Intestine) | t1/2 [4] | t1/2 (Liver microsome [5]) | t1/2 [6] | t1/2 (Liver microsome [7]) | Cmax [12] | AUC [13] | Cmax (Rattus norvegicus [14]) | AUC (Rattus norvegicus [15]) | solubility [16] | solubility [17] | solubility [18] | pKa [19] | Cmax (Rattus norvegicus [20]) | AUC (Rattus norvegicus [21]) | further results
1 | CCOc1cc(NC(=O)C2(NC(=O)c3ccc4c(C5CCCC5)c(-c5ncc(Cl)cn5)n(C)c4c3)CCC2)ccc1/C=C/C(=O)OC | > 5 h | > 5 h | 2.5 h | 1.82 h | 6.87 h | 1.63 h | 9.07 h | 12.7 h | 840 nM | 2.6 µM·h | 5200 nM | 30.7 µM·h | – | – | – | – | – | – | Cmax [8]: 10 nM; AUC [9]: 0.07 µM·h; Cmax (Rattus norvegicus [10]): 510 nM; AUC (Rattus norvegicus [11]): 5.7 µM·h
2 | CCOc1cc(NC(=O)C2(NC(=O)c3ccc4c(C5CCCC5)c(-c5ncc(Cl)cn5)n(C)c4c3)CCC2)ccc1/C=C/C(=O)OCCN(C)C | > 5 h | 1.4 h | 1.82 h | 1.47 h | 6.6 h | 0.317 h | > 5 h | 1.5 h | – | – | 1600 nM | 10.1 µM·h | < 100 mg/mL | < 100 mg/mL | < 100 mg/mL | 7.7 | BLD | BLD | –
3 | CCOc1cc(NC(=O)C2(NC(=O)c3ccc4c(C5CCCC5)c(-c5ncc(Cl)cn5)n(C)c4c3)CCC2)ccc1/C=C/C(=O)OCCN1CCOCC1 | > 5 h | 1.6 h | 0.333 h | 3.5 h | 4.28 h | 0.583 h | 15.2 h | 0.917 h | 70 nM | 0.2 µM·h | 7200 nM | 35.2 µM·h | < 30 mg/mL | < 60 mg/mL | < 60 mg/mL | 5.7 | – | – | –
4 | CCOc1cc(NC(=O)C2(NC(=O)c3ccc4c(C5CCCC5)c(-c5ncc(Cl)cn5)n(C)c4c3)CCC2)ccc1/C=C/C(=O)OCCN1CCCC1 | – | – | – | – | – | – | – | – | – | – | 1100 nM | 6.5 µM·h | < 60 mg/mL | < 100 mg/mL | < 60 mg/mL | 7.7 | BLD | BLD | –
5 | CCOc1cc(NC(=O)C2(NC(=O)c3ccc4c(C5CCCC5)c(-c5ncc(Cl)cn5)n(C)c4c3)CCC2)ccc1/C=C/C(=O)OCCN1CCN(C)CC1 | – | – | – | – | – | 0.217 h | – | 1.85 h | – | – | 1200 nM | 7.9 µM·h | – | < 100 mg/mL | < 100 mg/mL | 7.7 | BLD | BLD | –
